Results published in ChEMBL document CHEMBL5724801, “EUbOPEN Chemogenomics Library - Multiplex” (2024).
Values joined by “and” are separate entries in the source; they are usually repeats but may differ in a detail not shown here. Equal entries are not always repeated.

Experiments:
Type in all cases: toxicity, cell-based
[1] = tested on: U2OS; test: Multiplex assay against U2OS; settings: human
How it was run: (§1)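 At seeding, live cells were stained with Hoechst33342, BioTracker Green Microtubule Cytoskeleton Dye, MitoTracker Red and Annexin V Alexa Fluor 680. After compound addition they were imaged on a CQ1 microscope at 37°C and 5% CO2, and CellPathfinder machine-learning gating sorted them into Hoechst high-intensity objects or normal cells, with normal cells further split into healthy, pyknosed or fragmented nuclei and pyknosed cells into mitotic or apoptotic. Tubulin, mitochondrial-mass and membrane-permeability phenotypes are given as per cents of cells with healthy nuclei.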

[2] = tested on: Fibroblast; test: Multiplex assay against human fibroblast; how it was run: as §1
[3] = tested on: HEK-293T; test: Multiplex assay against HEK293T; settings: human; how it was run: as §1
[4] = 12 h, 1 µM, compound concentration 1 uM
[5] = 12 h, 10 µM, compound concentration 10 uM
[6] = 24 h, 1 µM, compound concentration 1 uM
[7] = 24 h, 10 µM, compound concentration 10 uM
[8] = 48 h, 1 µM, compound concentration 1 uM
[9] = 48 h, 10 µM, compound concentration 10 uM

COc1cc(N2CCN(C)CC2)ccc1Nc1nccc(-c2cn(C)c3cnccc23)n1
Population Apoptotic (%) [1, 4]: 42.42% and 21.43% | Population Fragmented Nuclei (%) [1, 4]: 1.36% and 2.74% | Population Healthy Nuclei (%) [1, 4]: 89.7% and 78.08% | Population Hoechst High Intensity Objects (%) [1, 4]: 0.27% and 0% | Population Membrane Permeable-Phenotype (%) [1, 4]: 5.14% and 14.04% | Population Mitotic Cells (%) [1, 4]: 57.58% and 78.57% | Population Normal (%) [1, 4]: 99.73% and 100% | Population Pyknosed Nuclei (%) [1, 4]: 8.94% and 19.18% | Population Tubulin-Different-Phenotype (%) [1, 4]: 5.14% and 4.39% | Total Cell Count [1, 4]: 370 and 146 | Population Apoptotic (%) [1, 5]: 48.67% and 23.94% | Population Fragmented Nuclei (%) [1, 5]: 6.32% and 4.8% | Population Healthy Nuclei (%) [1, 5]: 61.21% and 38.4% | Population Hoechst High Intensity Objects (%) [1, 5]: 0% | Population Membrane Permeable-Phenotype (%) [1, 5]: 33.33% and 66.67% | Population Mitotic Cells (%) [1, 5]: 51.33% and 76.06% | Population Normal (%) [1, 5]: 100% | Population Pyknosed Nuclei (%) [1, 5]: 32.47% and 56.8% | Population Tubulin-Different-Phenotype (%) [1, 5]: 60.56% and 58.33% | Total Cell Count [1, 5]: 348 and 125 | Population Apoptotic (%) [1, 6]: 46.67% and 20.69% | Population Fragmented Nuclei (%) [1, 6]: 0.88% and 3.53% | Population Healthy Nuclei (%) [1, 6]: 89.18% and 79.41% | Population Hoechst High Intensity Objects (%) [1, 6]: 0% | Population Membrane Permeable-Phenotype (%) [1, 6]: 3.96% and 9.63% | Population Mitotic Cells (%) [1, 6]: 53.33% and 79.31% | Population Normal (%) [1, 6]: 100% | Population Pyknosed Nuclei (%) [1, 6]: 9.93% and 17.06% | Population Tubulin-Different-Phenotype (%) [1, 6]: 3.71% and 5.19% | Total Cell Count [1, 6]: 453 and 170 | Population Apoptotic (%) [1, 7]: 79.82% and 63.75% | Population Fragmented Nuclei (%) [1, 7]: 10.27% and 17.39% | Population Healthy Nuclei (%) [1, 7]: 55.29% and 24.64% | Population Hoechst High Intensity Objects (%) [1, 7]: 0% | Population Membrane Permeable-Phenotype (%) [1, 7]: 25.68% and 44.12% | Population Mitotic Cells (%) [1, 7]: 20.18% and 36.25% | Population Normal (%) [1, 7]: 100% | Population Pyknosed Nuclei (%) [1, 7]: 34.44% and 57.97% | Population Tubulin-Different-Phenotype (%) [1, 7]: 53.55% and 44.12% | Total Cell Count [1, 7]: 331 and 138 | Population Apoptotic (%) [1, 8]: 46.51% and 48.94% | Population Fragmented Nuclei (%) [1, 8]: 1.87% and 5.31% | Population Healthy Nuclei (%) [1, 8]: 87.42% and 75.51% | Population Hoechst High Intensity Objects (%) [1, 8]: 0% | Population Membrane Permeable-Phenotype (%) [1, 8]: 1.42% and 4.86% | Population Mitotic Cells (%) [1, 8]: 53.49% and 51.06% | Population Normal (%) [1, 8]: 100% | Population Pyknosed Nuclei (%) [1, 8]: 10.71% and 19.18% | Population Tubulin-Different-Phenotype (%) [1, 8]: 2.14% and 3.78% | Population Apoptotic (%) [1, 9]: 82.73% and 95.65% | Population Fragmented Nuclei (%) [1, 9]: 15.62% and 15.79% | Population Hoechst High Intensity Objects (%) [1, 9]: 0% | Population Membrane Permeable-Phenotype (%) [1, 9]: 15.15% and 25% | Population Normal (%) [1, 9]: 100% | Population Pyknosed Nuclei (%) [1, 9]: 30.14% and 69.17% | Population Tubulin-Different-Phenotype (%) [1, 9]: 53.54% and 40% | Total Cell Count [1, 9]: 365 and 133 | Population Apoptotic (%) [2, 4]: 11.76% and 10% | Population Fragmented Nuclei (%) [2, 4]: 12.81% and 10.18% | Population Healthy Nuclei (%) [2, 4]: 70.44% and 80.97% | Population Hoechst High Intensity Objects (%) [2, 4]: 0% | Population Membrane Permeable-Phenotype (%) [2, 4]: 3.5% and 4.92% | Population Mitochondria Different-Phenotype (%) [2, 4]: 9.79% and 6.56% | Population Mitotic Cells (%) [2, 4]: 88.24% and 90% | Population Normal (%) [2, 4]: 100% | Population Pyknosed Nuclei (%) [2, 4]: 16.75% and 8.85% | Population Tubulin-Different-Phenotype (%) [2, 4]: 16.78% and 35.52% | Total Cell Count [2, 4]: 203 and 226 | Population Apoptotic (%) [2, 5]: 3.08% and 5.97% | Population Healthy Nuclei (%) [2, 5]: 41.67% and 59.65% | Population Hoechst High Intensity Objects (%) [2, 5]: 0% | Population Membrane Permeable-Phenotype (%) [2, 5]: 13.85% and 8.82% | Population Mitochondria Different-Phenotype (%) [2, 5]: 35.38% and 54.9% | Population Mitotic Cells (%) [2, 5]: 96.92% and 94.03% | Population Normal (%) [2, 5]: 100% | Population Pyknosed Nuclei (%) [2, 5]: 41.67% and 39.18% | Population Tubulin-Different-Phenotype (%) [2, 5]: 55.38% and 85.29% | Total Cell Count [2, 5]: 156 and 171 | Population Apoptotic (%) [2, 6]: 21.74% and 7.69% | Population Fragmented Nuclei (%) [2, 6]: 12.15% and 10.47% | Population Healthy Nuclei (%) [2, 6]: 77.1% and 84.5% | Population Hoechst High Intensity Objects (%) [2, 6]: 0% | Population Membrane Permeable-Phenotype (%) [2, 6]: 4.85% and 5.05% | Population Mitochondria Different-Phenotype (%) [2, 6]: 10.3% and 3.21% | Population Mitotic Cells (%) [2, 6]: 78.26% and 92.31% | Population Normal (%) [2, 6]: 100% | Population Pyknosed Nuclei (%) [2, 6]: 10.75% and 5.04% | Population Tubulin-Different-Phenotype (%) [2, 6]: 13.94% and 38.53% | Total Cell Count [2, 6]: 214 and 258 | Population Apoptotic (%) [2, 7]: 5.77% and 8.77% | Population Healthy Nuclei (%) [2, 7]: 47.62% and 66.67% | Population Hoechst High Intensity Objects (%) [2, 7]: 0% | Population Membrane Permeable-Phenotype (%) [2, 7]: 2.86% and 10.48% | Population Mitochondria Different-Phenotype (%) [2, 7]: 41.43% and 41.13% | Population Mitotic Cells (%) [2, 7]: 94.23% and 91.23% | Population Normal (%) [2, 7]: 100% | Population Pyknosed Nuclei (%) [2, 7]: 35.37% and 30.65% | Population Tubulin-Different-Phenotype (%) [2, 7]: 70% and 74.19% | Total Cell Count [2, 7]: 147 and 186 | Population Fragmented Nuclei (%) [2, 8]: 17.86% and 7.25% | Population Healthy Nuclei (%) [2, 8]: 77.23% and 87.02% | Population Hoechst High Intensity Objects (%) [2, 8]: 0% | Population Membrane Permeable-Phenotype (%) [2, 8]: 0% and 1.75% | Population Mitochondria Different-Phenotype (%) [2, 8]: 12.72% and 3.95% | Population Mitotic Cells (%) [2, 8]: 100% and 66.67% | Population Normal (%) [2, 8]: 100% | Population Pyknosed Nuclei (%) [2, 8]: 4.91% and 5.73% | Population Tubulin-Different-Phenotype (%) [2, 8]: 12.72% and 38.16% | Total Cell Count [2, 8]: 224 and 262 | Population Fragmented Nuclei (%) [2, 9]: 16.88% and 21.97% | Population Healthy Nuclei (%) [2, 9]: 73.75% and 64.57% | Population Hoechst High Intensity Objects (%) [2, 9]: 0% | Population Membrane Permeable-Phenotype (%) [2, 9]: 5.08% and 2.08% | Population Mitochondria Different-Phenotype (%) [2, 9]: 31.36% and 25% | Population Mitotic Cells (%) [2, 9]: 66.67% and 90% | Population Normal (%) [2, 9]: 100% | Population Pyknosed Nuclei (%) [2, 9]: 9.38% and 13.45% | Population Tubulin-Different-Phenotype (%) [2, 9]: 44.92% and 80.56% | Total Cell Count [2, 9]: 160 and 223 | Population Apoptotic (%) [3, 4]: 10.14% and 10.53% | Population Fragmented Nuclei (%) [3, 4]: 3.23% and 1.83% | Population Hoechst High Intensity Objects (%) [3, 4]: 0% | Population Membrane Permeable-Phenotype (%) [3, 4]: 0% | Population Mitotic Cells (%) [3, 4]: 89.86% and 89.47% | Population Normal (%) [3, 4]: 100% | Population Pyknosed Nuclei (%) [3, 4]: 31.8% and 87.16% | Population Apoptotic (%) [3, 5]: 19.35% and 16.13% | Population Fragmented Nuclei (%) [3, 5]: 1.59% and 4.51% | Population Hoechst High Intensity Objects (%) [3, 5]: 0% | Population Membrane Permeable-Phenotype (%) [3, 5]: 0.4% and 2.94% | Population Mitotic Cells (%) [3, 5]: 80.65% and 83.87% | Population Normal (%) [3, 5]: 100% | Total Cell Count [3, 5]: 314 and 133 | Population Apoptotic (%) [3, 6]: 19.27% and 15.66% | Population Fragmented Nuclei (%) [3, 6]: 1.54% and 3.91% | Population Healthy Nuclei (%) [3, 6]: 81.64% and 31.25% | Population Hoechst High Intensity Objects (%) [3, 6]: 0% | Population Membrane Permeable-Phenotype (%) [3, 6]: 1.13% and 2.5% | Population Mitochondria Different-Phenotype (%) [3, 6]: 11.15% and 10% | Population Mitotic Cells (%) [3, 6]: 80.73% and 84.34% | Population Normal (%) [3, 6]: 100% | Population Tubulin-Different-Phenotype (%) [3, 6]: 12.1% and 5% | Population Apoptotic (%) [3, 7]: 27.27% and 28.81% | Population Fragmented Nuclei (%) [3, 7]: 2.49% and 1.67% | Population Healthy Nuclei (%) [3, 7]: 87.23% and 49.17% | Population Hoechst High Intensity Objects (%) [3, 7]: 0% | Population Membrane Permeable-Phenotype (%) [3, 7]: 1.07% and 6.78% | Population Mitochondria Different-Phenotype (%) [3, 7]: 7.5% and 3.39% | Population Mitotic Cells (%) [3, 7]: 72.73% and 71.19% | Population Normal (%) [3, 7]: 100% | Population Tubulin-Different-Phenotype (%) [3, 7]: 26.07% and 10.17% | Total Cell Count [3, 7]: 321 and 120 | Population Apoptotic (%) [3, 8]: 7.58% and 13.11% | Population Fragmented Nuclei (%) [3, 8]: 2.6% and 3.77% | Population Healthy Nuclei (%) [3, 8]: 85.55% and 57.86% | Population Hoechst High Intensity Objects (%) [3, 8]: 0.09% and 0.62% | Population Membrane Permeable-Phenotype (%) [3, 8]: 3.57% and 0% | Population Mitochondria Different-Phenotype (%) [3, 8]: 18.99% and 33.7% | Population Mitotic Cells (%) [3, 8]: 92.42% and 86.89% | Population Normal (%) [3, 8]: 99.91% and 99.38% | Population Apoptotic (%) [3, 9]: 20% and 25% | Population Fragmented Nuclei (%) [3, 9]: 4.38% and 4.51% | Population Healthy Nuclei (%) [3, 9]: 87.29% and 74.44% | Population Hoechst High Intensity Objects (%) [3, 9]: 0% | Population Membrane Permeable-Phenotype (%) [3, 9]: 2.86% and 0% | Population Mitochondria Different-Phenotype (%) [3, 9]: 21.24% and 29.29% | Population Mitotic Cells (%) [3, 9]: 80% and 75% | Population Normal (%) [3, 9]: 100% | Population Pyknosed Nuclei (%) [3, 9]: 8.33% and 21.05%
